# HCT116 bCat-KO – beta-catenin-lacking colon tumor cell growth suppression | viability, % at 10 µM | HCT116 beta-catenin knockout viability, CellTiter-Glo, 60 h; active compounds read low | AID 818 | 140,000 compounds, 1.5% hits;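 active means viability at or under a set limit, the compound median less 4 SD, cut at about 6% in these data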;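 further: 0% = Hyamine 1622 control at 20 µM and 100% = untreated cell control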
# H69AR inhibit – growth inhibitors of human H69AR lung tumor cells | H69AR lung tumor viability, ATP luminescence, 72 h; active compounds read low | viability, % at 10 µM | AID 598 | 85,000 compounds, 6% hits;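 active means viability at or below 40%; inactive means viability above 40%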;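 further: multidrug resistant small cell line overexpressing MRP-1 efflux transporter; 100% = mean luminescence of untreated control wells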
# Lung fibro prol – blocks proliferation of human lung fibroblasts; viability, % at 10 µM; 85,000 compounds, 1.1% hits; LL 47 human lung fibroblast viability, ATP luminescence; active compounds read low;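 active means viability at or below 50% in the single dose screen; inactive means viability above 50%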;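 further: compound exposure lasted 72 h before the ATP readout; 100% = median luminescence of untreated cell-only wells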
#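 Material: human lung fibroblast line LL 47, low passage; Evaluation: viability percentage against median untreated-cell control; Buffer or medium: 15% FBS in IMEM; Incubation: 72 h compound exposure at 37 °C after overnight plating; Dosing: 0.1% DMSO in all compound wells; Measured by: CellTiter-Glo luminescence.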
# HUVEC inhibit – inhibitors of human endothelial cell proliferation; 86,000 compounds, 1.1% hits; viability, % at 10 µM (by protocol); AID 648; HUVEC proliferation, CellTiter-Glo luminescence, 72 h; active compounds read low;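 active means viability at or below 30%; inactive means viability above 30%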;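 further: 100% = median luminescence of DMSO-only cell control wells on each plate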
# PTEN del growth – growth suppressors of cells with PTEN tumor suppressor deletion | 140,000 compounds, 1.2% hits | viability, % at 10 µM | HCT116 PTEN-null viability, CellTiter-Glo, 60 h; active compounds read low;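 active means viability at or below a set limit, 4 SD under the median of all tested compounds, cut at about 3.7% in these data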;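 further: PTEN knockout HCT116 line with beta catenin targeted HCT116 as companion control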
# PTK2B oligo ant – Pyk2 (human) oligomerization antagonism; z-score (the deposit names both 25 µM and 10 µM); Q293 cells, Pyk2 FERM NanoBiT luminescence; active compounds read low; Q14289; 99,000 compounds, 0.83% hits;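 active means Z-score of -3 or lower, scaled per plate to the spread of control and sample wells; inactive means z-score above -3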;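 further: negative z-score means lost luminescence so less FERM oligomerization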
# Target sequence (Q14289 whole entry, looked up): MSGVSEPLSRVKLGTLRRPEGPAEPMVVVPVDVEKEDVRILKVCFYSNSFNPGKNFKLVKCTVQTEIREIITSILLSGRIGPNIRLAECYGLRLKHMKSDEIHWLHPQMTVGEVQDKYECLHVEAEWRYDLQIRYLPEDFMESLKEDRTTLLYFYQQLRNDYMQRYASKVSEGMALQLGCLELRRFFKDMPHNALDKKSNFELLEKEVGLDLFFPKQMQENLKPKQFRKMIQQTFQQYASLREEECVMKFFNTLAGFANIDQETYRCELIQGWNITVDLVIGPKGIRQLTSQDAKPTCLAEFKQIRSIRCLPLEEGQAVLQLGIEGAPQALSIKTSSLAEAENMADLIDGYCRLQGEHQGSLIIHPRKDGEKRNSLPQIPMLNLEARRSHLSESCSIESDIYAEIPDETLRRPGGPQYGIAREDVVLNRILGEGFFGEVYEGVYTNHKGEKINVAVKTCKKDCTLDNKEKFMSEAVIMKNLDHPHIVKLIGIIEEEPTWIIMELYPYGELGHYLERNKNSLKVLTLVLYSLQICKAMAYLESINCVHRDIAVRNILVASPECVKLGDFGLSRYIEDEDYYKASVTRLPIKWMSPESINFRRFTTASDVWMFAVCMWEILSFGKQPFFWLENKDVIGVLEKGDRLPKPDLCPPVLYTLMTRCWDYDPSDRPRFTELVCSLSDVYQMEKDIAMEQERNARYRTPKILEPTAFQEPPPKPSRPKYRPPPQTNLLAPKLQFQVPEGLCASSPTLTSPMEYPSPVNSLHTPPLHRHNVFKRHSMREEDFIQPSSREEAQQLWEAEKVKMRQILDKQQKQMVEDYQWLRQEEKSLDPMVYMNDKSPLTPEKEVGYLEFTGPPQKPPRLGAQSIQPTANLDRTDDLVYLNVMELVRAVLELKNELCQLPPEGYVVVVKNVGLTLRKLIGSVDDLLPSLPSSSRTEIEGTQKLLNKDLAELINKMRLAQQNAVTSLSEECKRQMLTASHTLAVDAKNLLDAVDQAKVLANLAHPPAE
# Numbers without * were called inactive; / = no result given. This is one part of a sample in which hits are shown more often than they occur.
SMILES,HCT116 bCat-KO,H69AR inhibit,Lung fibro prol,HUVEC inhibit,PTEN del growth,PTK2B oligo ant
COc1ccc(C(CC(=O)c2ccc(C)cc2)C(C#N)C#N)cc1OC (stereo not drawn),10,/,/,/,6,/
COc1ccc(C(=O)OC2CCN(C)CC2)cc1,97,74,95,94,98,-0.78
COC(=O)c1cccc(Cn2c(Cl)c(/C=N/NC(=O)c3ccccc3Cl)sc2=O)c1,90,31*,97,79,78,-1.8
CC(=O)NC1=C(NC2CCS(=O)(=O)C2)C(=O)c2ccccc2C1=O (stereo not drawn),45,/,/,/,47,0.69
COc1ccc(NC(=S)NC(NC(=O)c2cccc(Cl)c2)C(Cl)(Cl)Cl)c([N+](=O)[O-])c1 (stereo not drawn),66,2.9*,94,12*,65,-1.1
CN1CCc2nc(SCC(=O)Nc3cccc(F)c3)c(C#N)c(-c3cccs3)c2C1,105,/,/,/,100,-3.1*
COC(=O)c1cn(CC(=O)N2C(C)CCCC2C)c2ccccc12 (stereo not drawn),96,75,109,99,99,-0.61
Cc1ccc(-n2nnnc2C(Cl)c2nnnn2-c2ccc(C)cc2)cc1,1.6*,/,/,/,1.1*,/
CCn1c2ccccc2c2cc(Nc3cc(C)nc4ncnn34)ccc21,15,31*,45*,30*,10,/
N#Cc1cc2sc3nc4ccccc4n3c2cc1C#N,102,85,94,81,105,/
O=C(NCc1cccnc1)C(=O)NCC1OCCN1S(=O)(=O)c1ccc(F)cc1 (stereo not drawn),89,/,/,/,105,/
O=C(Nc1ccc(-c2nc3c(ccc4ccccc43)o2)cc1)c1ccco1,19,19*,40*,69,16,0.11
Cc1ccccc1-c1nc(S(=O)(=O)c2ccc(Br)cc2)c(NCc2cccnc2)o1,63,50,91,91,53,-3.4*
CC(NC(=O)c1ccccc1)c1nc2ccccc2n1Cc1ccc(C#N)cc1 (stereo not drawn),78,70,93,102,89,0.05
COc1ccc(C(CCNCc2ccccc2)c2ccc(F)cc2)cc1 (stereo not drawn),2.0*,/,/,/,2.4*,/
S=C(NCCCN1CCOCC1)Nc1ccc(Cl)c(Cl)c1,89,/,/,/,89,/
Cc1ccc(S(=O)(=O)N(C(=O)c2ccncc2)c2ccc(OC(=O)c3ccncc3)c3ccccc23)cc1,9,/,/,/,6,/
Cc1ccc(NC(=O)C2(NC(=O)c3ccccn3)CCCCC2)cc1Br,78,/,/,/,68,/
CC(C)(C)c1ccc(C(=O)NCCCN2CCN(CCCNC(=O)c3ccc(C(C)(C)C)cc3)CC2)cc1,1.3*,/,/,/,1.8*,/
COc1ccc(C)cc1NC(=O)COC(=O)C1CC1,94,/,/,/,101,0.04
CSc1nc(C)cc(OCCNS(=O)(=O)c2cc(C)ccc2C)n1,80,73,102,98,86,0.66
COc1ccccc1OCCCCN1CCN(C(c2ccccc2)c2ccccc2)CC1,53,/,/,/,37,/
O=C(COC(=O)/C=C/c1ccco1)Nc1cccc([N+](=O)[O-])c1,97,/,/,/,92,/
COc1ccc(C2=CC(c3ccc(OC)c(OC)c3)n3nnnc3N2)c(OC)c1 (stereo not drawn),79,28*,94,114,72,-1.1
CC(C)(C)c1ccc(C(=O)CCCSC2=C(C#N)C(c3ccco3)C3=C(CCCC3=O)N2)cc1 (stereo not drawn),62,49,81,68,53,0.98
SMILES,HCT116 bCat-KO,H69AR inhibit,Lung fibro prol,HUVEC inhibit,PTEN del growth,PTK2B oligo ant
COc1ccccc1N1CCN(c2cc(=O)n(Cc3ccc(F)cc3)c(=O)[nH]2)CC1,36,30*,61,59,34,/
Cc1ccc(OC(=O)C2c3ccccc3Oc3ccccc32)cc1C,81,/,/,/,90,/
Cc1ccc(-c2nn3c(C)nnc3s2)cc1NC(=O)CSc1ccc(Cl)cc1,99,93,80,29*,96,-0.38
O=C(c1cc2nc(-c3ccccc3)cc(-c3ccccc3)n2n1)N1CCN(C(=O)c2ccco2)CC1,14,25*,89,71,7,-1.2
Cc1ccc(-n2c(SCC(=O)N3Cc4ccccc4CC3C(=O)O)nnc2-c2cccnc2)c(C)c1 (stereo not drawn),91,/,/,/,101,/
Cc1ccc(C(=O)CSc2nnc(-c3ccc4[nH]c(C)c(C)c4c3)o2)cc1C,4.2*,/,/,/,2.1*,-1.1
Cc1cc(C(=O)COC(=O)Cc2n[nH]c(=O)c3ccccc23)c(C)n1-c1ccc2c(c1)OCCO2,67,/,/,/,46,/
CCOC(=O)c1c(C)[nH]c(C(=O)CSc2nnc(-c3cccs3)n2Cc2ccccc2)c1C,87,4.9*,79,52,95,0.58
CC(=O)N1CCc2c(sc(NC(=O)c3ccc(S(=O)(=O)N(C)C)cc3)c2C#N)C1,/,85,97,94,/,/
COc1ccc2cc(C)c3nnc(SCC(=O)Nc4nc(-c5ccc(F)cc5)cs4)n3c2c1,2.7*,/,/,/,2.0*,/

# High-throughput results: PubChem, several laboratories
